For 18 compounds, ED50, ED15 and IC50 results are on record in ChEMBL document CHEMBL1124799, “1,4-bis(3-oxo-2,3-dihydropyridazin-6-yl)benzene analogues: potent phosphodiesterase inhibitors and inodilators” (1990).

Broadly, the ED50 is the midpoint of the dose-response relation. One may read the IC50 as the concentration that gives 50% inhibition. The low end stands for inhibition by little substance, the high end for a need for much substance.

Assay [1] relates to Felis catus. The assay is described as follows: The dose required to cause 50% increase in the contractility and inotropic activity as dLVP/dt(max) in anesthetized cat. It counts as functional. In a few lines: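 Pentobarbitone-anesthetized cats (60 mg/kg ip), given pempidine 5 mg/kg and then propranolol 1 mg/kg iv plus 3–4 mg/kg sc. Cats responding to isoprenaline 0.01–0.1 μg/kg iv with less than a 100% contractility rise were rejected. Test compound given as an iv bolus, with dLVP/dt(max) as the read-out. ED50 is the dose giving a 50% rise over control, from dose-response curves, mean of ≥2 experiments. Duration was scored by the time for dLVP/dt to return to control.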

Assay [2] relates to Felis catus. The assay is described as follows: ED15 is the dose producing 15% decrease in autoperfused hindquarters perfusion pressure in anesthetized cat. It is filed as functional. In a few lines: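 Anesthetized cats (either sex, 1.9–2.5 kg; pentobarbitone 60 mg/kg ip), ganglion-blocked with pempidine 5 mg/kg, then β-blocked with propranolol 1 mg/kg iv plus 3–4 mg/kg sc, heparinized 500 units/kg iv. Hindquarters autoperfused via the descending aorta. Test compound given as an iv bolus. ED15 taken as the dose lowering perfusion pressure by 15%, from dose-response curves, mean of ≥2 experiments.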

In assay [3] the test system is Phosphodiesterase 3 (Felis catus). The assay can be described thus: Inhibition of phosphodiesterase 3 enzyme activity by 50%.
Assay [4] shares this test system. The assay is described as follows: Inhibition of Phosphodiesterase 3.

For `CC1CC(=O)NN=C1c1ccc(-c2ccc(O)nn2)cc1` (configuration not stated), in assay [1], it took a dose of 0.02 µmol/kg to reach the 50% effect level (ED50). The ED15 in assay [2] was 0.01 µM/kg. Moreover, inhibition in assay [3] was half-maximal at 0.07 µM (IC50).
Consider `CC1SC(=O)NN=C1c1ccc(C2=NNC(=O)SC2C)cc1` (configuration not stated), for which, in assay [1], the median effective dose (ED50) is 0.13 µmol/kg. The compound also showed an ED15 in assay [2] of 0.09 µM/kg. This compound also yielded an IC50 in assay [4] of 0.08 µM.
Turning to `CC1CC(=O)NN=C1c1ccc(N)cc1` (configuration not stated), in assay [1], it took a dose of 1.7 µmol/kg to reach the 50% effect level (ED50). The ED15 in assay [2] is 0.5 µM/kg. Besides, 37 µM corresponded to half-maximal inhibition in assay [3] (IC50).
Take `CC(=O)Nc1ccc(C2=NNC(=O)CC2C)cc1` (configuration not stated): the ED50 in assay [1] was 0.03 µmol/kg. The compound also gave an ED15 in assay [2] of 0.08 µM/kg.
`Oc1ccc(-c2ccc(-c3ccc(O)nn3)s2)nn1` gave an ED50 in assay [1] of 0.73 µmol/kg. This compound returned an ED15 in assay [2] of 0.38 µM/kg. The same compound came in with an IC50 in assay [3] of 0.49 µM.
For the compound `Oc1ccc(-c2cccc(-c3ccc(O)nn3)c2)nn1`, the ED15 in assay [2] came out at 3.23 µM/kg. This compound returned a concentration for half-maximal inhibition (IC50) in assay [3] of 3.9 µM.
Turning to `Oc1ccc(-c2ccc(-c3ccc(-c4ccc(O)nn4)cc3)cc2)nn1`, the half-maximal inhibitory concentration (IC50) in assay [3] is greater than 100 µM.
As to `CC1CC(O)=NN=C1c1ccc(-n2ccnc2)cc1` (configuration not stated) [CI-930], in assay [1], the 50% effective dose (ED50) worked out at 0.18 µmol/kg. Moreover, the ED15 in assay [2] stood at 0.09 µM/kg.
For `Oc1ccc(-c2ccc(-c3ccc(O)nn3)cc2)nn1`, the ED50 in assay [1] amounted to 0.04 µmol/kg. Besides, in assay [2], the ED15 turned out to be 0.06 µM/kg. Also, the IC50 in assay [3] amounted to 0.33 µM.
Compound `CC1CC(=O)NN=C1c1ccc(C2=NNC(=O)CC2C)cc1` (configuration not stated) gave a median effective dose (ED50) in assay [1] of 0.06 µmol/kg. Further, the ED15 in assay [2] is 0.04 µM/kg. For the same compound, the 50% inhibitory concentration (IC50) in assay [3] worked out at 0.11 µM.
In turn, `Nc1ccc(-c2ccc(O)nn2)cc1` returned a half-inhibitory concentration (IC50) in assay [3] of 22.8 µM.
Compound `O=C1CCC(c2ccc(-n3ccnc3)cc2)=NN1` [IMAZODAN] gave an ED50 in assay [1] of 0.64 µmol/kg. This compound had an ED15 in assay [2] of 0.42 µM/kg.
Regarding `Nc1ccc(C2=NNC(=O)CC2)cc1`, the 50% effect level in assay [1] (ED50) was put at a dose of 4.43 µmol/kg. In assay [2], this compound had an ED15 of 1.4 µM/kg. This compound also returned a half-maximal inhibitory concentration (IC50) in assay [3] of 61.7 µM.
Take `Cc1cc(O)nnc1-c1ccc(-c2nnc(O)cc2C)cc1`: the IC50 in assay [3] worked out at 37.5 µM.
`CC(=O)Nc1ccc(C2=NNC(=O)CC2)cc1` came in with a median effective dose (ED50) in assay [1] of 0.19 µmol/kg. This compound also showed an ED15 in assay [2] of 0.2 µM/kg. In addition, the IC50 in assay [3] amounted to 7.13 µM.
The compound `CC(=O)Nc1ccc(-c2ccc(O)nn2)cc1` displayed an IC50 in assay [3] of 6.38 µM.
Turning to `O=C1CCC(c2ccc(C3=NNC(=O)CC3)cc2)=NN1`, the 50% effect level in assay [1] (ED50) was put at a dose of 0.55 µmol/kg. The compound also registered an ED15 in assay [2] of 0.12 µM/kg. The compound further showed a 50% inhibitory concentration (IC50) in assay [3] of 0.64 µM.
For `CC1CC(=O)NN=C1c1ccc(C(N)=O)cc1` (configuration not stated) the same measures were 0.07 µmol/kg, 0.1 µM/kg and 2.23 µM.
